# Experimental data taken from ChEMBL document CHEMBL1152990, “The mechanism of action of beta-D-2'-deoxy-2'-fluoro-2'-C-methylcytidine involves a second metabolic pathway leading to beta-D-2'-deoxy-2'-fluoro-2'-C-methyluridine 5'-triphosphate, a potent inhibitor of the hepatitis C virus RNA-dependent RNA polymerase” (Antimicrob Agents Chemother, 2008).
# Legend:
# [1] = substrate: C[C@@]1(F)[C@H](O)[C@@H](COP(=O)(O)O)O[C@H]1n1ccc(=O)[nH]c1=O; assay: Ratio of Kcat to Km for cloned UMP-CMP kinase in human HuH7 cells assessed as formation of RO2433 diphosphate by spectrophotometry; type: cell-based; details: Huh-7
# Outline: (§1)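 Recombinant human kinase read out by PK/LDH coupling, following NADH oxidation at 340 nm. Rates were measured over varied substrate levels and fitted for steady-state parameters.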
# [2] = substrate: C[C@@]1(F)[C@H](O)[C@@H](COP(=O)(O)O)O[C@H]1n1ccc(=O)[nH]c1=O; assay: Activity of cloned UMP-CMP kinase in human HuH7 cells assessed as formation of RO2433 diphosphate by spectrophotometry; type: cell-based; details: Huh-7; outline: as §1
# [3] = substrate: C[C@@]1(F)[C@H](O)[C@@H](COP(=O)(O)O)O[C@H]1n1ccc(N)nc1=O; assay: Ratio of Kcat to Km for cloned deoxycytidylate deaminase in human HepG2 cells by HPLC assay; type: cell-based
# Outline: (§2)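 Recombinant His-tagged human DCTD cloned from HepG2 cells. 0.56 μg enzyme in 50 mM Tris-HCl pH 7.5, 2 mM MgCl2, 20 mM β-mercaptoethanol, at 37°C. Samples taken at 5, 10 and 20 min, quenched with HCl and filtered. Nucleotides were resolved by SAX HPLC (KH2PO4 pH 3.5 gradient), detected at 254 nm and quantified against standard curves.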
# [4] = substrate: Nc1ccn([C@H]2C[C@H](O)[C@@H](COP(=O)(O)O)O2)c(=O)n1; assay: Activity of cloned deoxycytidylate deaminase in human HepG2 cells by spectrophotometric analysis; type: cell-based
# Outline: (§3)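 Recombinant human DCTD cloned from HepG2 cells, 9.3 nM final, with dCMP substrate. Spectrophotometric deamination at 37°C, monitoring absorbance at 290 nm (Δɛ = 1,694 M−1 cm−1). Rates from linear traces were fitted to Michaelis-Menten to obtain Km, kcat and kcat/Km.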
# [5] = substrate: C[C@@]1(F)[C@H](O)[C@@H](COP(=O)(O)O)O[C@H]1n1ccc(N)nc1=O; assay: Activity of cloned deoxycytidylate deaminase in human HepG2 cells by HPLC assay; type: cell-based; outline: as §2
# [6] = substrate: Nc1ccn([C@H]2C[C@H](O)[C@@H](COP(=O)(O)O)O2)c(=O)n1; assay: Ratio of Kcat to Km for cloned deoxycytidylate deaminase in human HepG2 cells by spectrophotometric analysis; type: cell-based; outline: as §3
# [7] = substrate: Nc1ccn([C@@H]2O[C@H](CO)[C@@H](O)[C@H]2F)c(=O)n1; details: Homo sapiens; Huh-7
# [8] = substrate: Nc1ccn([C@H]2C[C@H](O)[C@@H](CO)O2)c(=O)n1; details: Homo sapiens; Huh-7
# [9] = substrate: Nc1ccn([C@@H]2O[C@H](CO)[C@@H](O)[C@H]2F)c(=O)n1; details: Homo sapiens; Huh-7; remark: listed apart in the source
# [10] = substrate: Nc1ccn([C@H]2C[C@H](O)[C@@H](CO)O2)c(=O)n1; details: Homo sapiens; Huh-7; remark: listed apart in the source
# [11] = substrate: C[C@@]1(O)[C@H](O)[C@@H](CO)O[C@H]1n1ccc(N)nc1=O; details: Homo sapiens; Huh-7
# [12] = substrate: C[C@@]1(F)[C@H](O)[C@@H](CO)O[C@H]1n1ccc(N)nc1=O; details: Homo sapiens; Huh-7
# [13] = substrate: C[C@@]1(O)[C@H](O)[C@@H](CO)O[C@H]1n1ccc(N)nc1=O; assay: (§4) Activity of cloned cytidine deaminase in human HuH7 cells at 4 mM by spectrophotometric analysis; type: cell-based; details: Huh-7
# Outline: (§5)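 Recombinant human CDA cloned from Huh-7 cells. Reaction at 30°C in 50 mM Tris-HCl pH 7.5, started by adding enzyme. Deamination was followed spectrophotometrically at wavelengths chosen by substrate level, with Δɛ set per wavelength. Rates came from the linear trace and Beer's law and were fitted to Michaelis-Menten. Highest concentration tested 4 mM.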
# [14] = substrate: C[C@@]1(F)[C@H](O)[C@@H](CO)O[C@H]1n1ccc(N)nc1=O; assay: as §4; type: cell-based; details: Huh-7; outline: as §5
protein,measurement,setting,value
"UMP-CMP kinase (Homo sapiens), P30085 (protein) MKPLVVFVLGGPGAGKGTQCARIVEKYGYTHLSAGELLRDERKNPDSQYGELIEKYIKEGKIVPVEITISLLKREMDQTMAANAQKNKFLIDGFPRNQDNLQGWNKTMDGKADVSFVLFFDCNNEICIERCLERGKSSGRSDDNRESLEKRIQTYLQSTKPIIDLYEEMGKVKKIDASKSVDEVFDEVVQIFDKEG",kcat/Km,[1],9100 M⁻¹ s⁻¹
same,Km,[2],870 µM
same,kcat,[2],7.9 s⁻¹
"Deoxycytidylate deaminase (Homo sapiens), P32321 (protein) MSEVSCKKRDDYLEWPEYFMAVAFLSAQRSKDPNSQVGACIVNSENKIVGIGYNGMPNGCSDDVLPWRRTAENKLDTKYPYVCHAELNAIMNKNSTDVKGCSMYVALFPCNECAKLIIQAGIKEVIFMSDKYHDSDEATAARLLFNMAGVTFRKFIPKCSKIVIDFDSINSRPSQKLQ",kcat/Km,[3],400 M⁻¹ s⁻¹
same,Km,[4],87 µM
same,kcat,[4],246 s⁻¹
same,Km,[5],2000 µM
same,kcat,[5],0.82 s⁻¹
same,kcat/Km,[6],2.8e+06 M⁻¹ s⁻¹
"Cytidine deaminase (Homo sapiens), P32320 (protein) MAQKRPACTLKPECVQQLLVCSQEAKKSAYCPYSHFPVGAALLTQEGRIFKGCNIENACYPLGICAERTAIQKAVSEGYKDFRAIAIASDMQDDFISPCGACRQVMREFGTNWPVYMTKPDGTYIVMTVQELLPSSFGPEDLQKTQ",Km,[7],27 µM
same,kcat,[7],3.8 s⁻¹
same,Km,[8],41 µM
same,kcat,[8],4.8 s⁻¹
same,kcat/Km,[9],140000 M⁻¹ s⁻¹
same,kcat/Km,[10],120000 M⁻¹ s⁻¹
same,kcat/Km,[11],58 M⁻¹ s⁻¹
same,kcat/Km,[12],65 M⁻¹ s⁻¹
same,Km,[13],3100 µM
same,kcat,[13],0.18 s⁻¹
same,Km,[14],4000 µM
same,kcat,[14],0.26 s⁻¹
